According to ChEMBL document CHEMBL2429803, “Animal toxicity of hairpin pyrrole-imidazole polyamides varies with the turn unit” (J Med Chem, 2013):

Experiments:
Mus musculus [1] = assay: Acute toxicity in C57BL/6J mouse assessed as tubular epithelial necrosis and apoptosis in kidney at 3 to 10 mg/kg, sc after 9 days; format: organism-based; parameters: dose 3-10 mg/kg, route subcutaneous; details: in vivo, 216 h
In short: (§1)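 Male C57BL/6J mice, 8 weeks old, received a single sc dose (1, 3 or 10 mg/kg in 25% DMSO/saline, n = 4 per group) and were sacrificed after 9 days. Two representative animals per group were fixed in 10% formalin. Cecum, duodenum, heart, ileum, kidney, liver, lung, pancreas, spleen and stomach were examined blind by a veterinary pathologist and lesions graded mild, moderate or severe.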

Mus musculus [2] = assay: Acute toxicity in C57BL/6J mouse assessed as moderate atypical tubular regeneration in kidney at 3 to 10 mg/kg, sc after 9 days; format: organism-based; parameters: dose 3-10 mg/kg, route subcutaneous; details: in vivo, 216 h; in short: as §1
Mus musculus [3] = assay: Toxicity in C57BL/6J mouse assessed as loss of mobility at 1 mg/kg, sc administered every 3 days for a cycle of 2 injections; format: organism-based; parameters: dose 1 mg/kg, route subcutaneous; details: in vivo, 72 h
In short: (§2)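 Male C57BL/6J mice, 3 per group, given 1 mg/kg sc every 3 days. Weight recorded on injection days. Watched for signs of duress. Humane end point was visible duress or weight loss over 15% of starting body weight.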

Mus musculus [4] = assay: Toxicity in C57BL/6J mouse assessed as weight loss at 1 mg/kg, sc administered every 3 days for a cycle of 2 injections; format: organism-based; parameters: dose 1 mg/kg, route subcutaneous; details: in vivo, 72 h
In short: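 8-week-old male C57BL/6J mice, acclimated 3 days, groups of three, dosed sc in 25% DMSO/saline vehicle once every 3 days, sacrificed 2 days after the last injection. Body weight recorded on injection days and at end point; humane end point set at visible duress or >15% loss of original body weight.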

Mus musculus [5] = assay: Acute toxicity in C57BL/6J mouse assessed as acute morbidity at 3 to 10 mg/kg, sc after 9 days; format: organism-based; parameters: dose 3-10 mg/kg, route subcutaneous; details: in vivo, 216 h
In short: (§3)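 Male C57BL/6J mice, 8 weeks old, were acclimated 3 days and then given a single sc injection of 1, 3 or 10 mg/kg in 25% DMSO/saline vehicle (up to 200 μL), n = 4 per group. Weight, behaviour and appearance were monitored daily for 9 days before sacrifice. The humane end point was visible duress or weight loss over 15% of the original.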

Mus musculus [6] = assay: Toxicity in C57BL/6J mouse assessed as hunched posture at 1 mg/kg, sc administered every 3 days for a cycle of 2 injections; format: organism-based; parameters: dose 1 mg/kg, route subcutaneous; details: in vivo, 72 h; in short: as §2
Mus musculus [7] = assay: Acute toxicity in C57BL/6J mouse assessed as hunched posture at 3 to 10 mg/kg, sc after 9 days; format: organism-based; parameters: dose 3-10 mg/kg, route subcutaneous; details: in vivo, 216 h; in short: as §3
[8] = Metabolic stability in human liver microsomes after 1 hr by LC/MS/MS analysis in presence of NADPH; format: ADME, Microsome; details: read-out: Stability
In short: (§4)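 Compound incubated at 37 °C for 60 min with 1 mg/mL human or mouse liver microsomes in 100 mM KH2PO4, 3 mM MgCl2, pH 7.4, with 2 mM NADPH or without it. Stopped with ice-cold methanol, then precipitate removed. Analyzed by LC/MS/MS as % remaining versus time zero. Duplicates.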

[9] = Metabolic stability in human liver microsomes after 1 hr by LC/MS/MS analysis; format: ADME, Microsome; details: read-out: Stability; in short: as §4
Mus musculus [10] = assay: Toxicity in C57BL/6J mouse assessed as hyaline droplet accumulation at 1 mg/kg, sc administered every 3 days for a cycle of 3 injections measured 2 days post last injection; format: organism-based; parameters: dose 1 mg/kg, route subcutaneous; details: in vivo, 48 h
In short: (§5)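 Male C57BL/6J mice, 8 weeks old, given 1 mg/kg sc every 3 days for three injections and sacrificed 2 days after the last one. Two mice per group fixed in 10% formalin. A veterinary pathologist, blinded, examined cecum, duodenum, heart, ileum, kidney, liver, lung, pancreas, spleen and stomach. Lesions graded mild, moderate or severe.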

Mus musculus [11] = assay: Acute toxicity in C57BL/6J mouse at 1 mg/kg, sc after 9 days; format: organism-based; parameters: dose 1 mg/kg, route subcutaneous; details: in vivo, 216 h
In short: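 Single sc injection in male 8-week-old C57BL/6J mice (1, 3 or 10 mg/kg in 25% DMSO/saline; n = 4 per group), followed for 9 days with daily weighing, then sacrifice. Toxicity was assessed by blinded histopathology of two mice per group and by blinded serum ALT, AST, total bilirubin, BUN and creatinine from retroorbital blood of all mice.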

Mus musculus [12] = assay: Acute toxicity in C57BL/6J mouse assessed as lesions in stomach at 1 to 10 mg/kg, sc after 9 days; format: organism-based; parameters: dose 1-10 mg/kg, route subcutaneous; details: in vivo, 216 h; in short: as §1
Mus musculus [13] = assay: Acute toxicity in C57BL/6J mouse assessed as karyomegaly at 1 mg/kg, sc after 9 days; format: organism-based; parameters: dose 1 mg/kg, route subcutaneous; details: in vivo, 216 h; in short: as §1
[14] = Metabolic stability in mouse liver microsomes after 1 hr by LC/MS/MS analysis; format: ADME, Microsome; details: read-out: Stability; in short: as §4
Mus musculus [15] = assay: Acute toxicity in C57BL/6J mouse assessed as lesions in GI tract at 1 to 10 mg/kg, sc after 9 days; format: organism-based, Gastrointestinal tract; parameters: dose 1-10 mg/kg, route subcutaneous; details: in vivo, 216 h; in short: as §1
Mus musculus [16] = assay: Acute toxicity in C57BL/6J mouse assessed as milder tubular regeneration at 1 mg/kg, sc after 9 days; format: organism-based; parameters: dose 1 mg/kg, route subcutaneous; details: in vivo, 216 h; in short: as §1
Mus musculus [17] = assay: Acute toxicity in C57BL/6J mouse assessed as lesions in pancreas at 1 to 10 mg/kg, sc after 9 days; format: organism-based; parameters: dose 1-10 mg/kg, route subcutaneous; details: in vivo, 216 h; in short: as §1
[18] = Metabolic stability in mouse liver microsomes after 1 hr by LC/MS/MS analysis in presence of NADPH; format: ADME, Microsome; details: read-out: Stability; in short: as §4
Mus musculus [19] = assay: Acute toxicity in C57BL/6J mouse assessed as lesions in lungs at 1 to 10 mg/kg, sc after 9 days; format: organism-based; parameters: dose 1-10 mg/kg, route subcutaneous; details: in vivo, 216 h; in short: as §1
Mus musculus [20] = assay: Acute toxicity in C57BL/6J mouse assessed as mild lymphoid apoptosis in white pulp of spleen at 3 to 10 mg/kg, sc after 9 days; format: organism-based; parameters: dose 3-10 mg/kg, route subcutaneous; details: in vivo, 216 h; in short: as §1
Mus musculus [21] = assay: Acute toxicity in C57BL/6J mouse assessed as lesions in heart at 1 to 10 mg/kg, sc after 9 days; format: organism-based; parameters: dose 1-10 mg/kg, route subcutaneous; details: in vivo, 216 h; in short: as §1
Mus musculus [22] = assay: Acute toxicity in C57BL/6J mouse assessed as loss of mobility at 3 to 10 mg/kg, sc after 9 days; format: organism-based; parameters: dose 3-10 mg/kg, route subcutaneous; details: in vivo, 216 h; in short: as §3
Mus musculus [23] = assay: Acute toxicity in C57BL/6J mouse assessed as hepatocellular necrosis and apoptosis at 1 mg/kg, sc after 9 days; format: organism-based; parameters: dose 1 mg/kg, route subcutaneous; details: in vivo, 216 h; in short: as §1
Mus musculus [24] = assay: Acute toxicity in C57BL/6J mouse assessed as diffuse hepatocellular necrosis and apoptosis at 3 to 10 mg/kg, sc after 9 days; format: organism-based; parameters: dose 3-10 mg/kg, route subcutaneous; details: in vivo, 216 h; in short: as §1
Mus musculus [25] = assay: Toxicity in C57BL/6J mouse assessed as hepatocellular necrosis and apoptosis at 1 mg/kg, sc administered every 3 days for a cycle of 3 injections measured 2 days post last injection; format: organism-based; parameters: dose 1 mg/kg, route subcutaneous; details: in vivo, 48 h; in short: as §5
Mus musculus [26] = assay: Acute toxicity in C57BL/6J mouse assessed as multifocal bridging hepatocellular necrosis and apoptosis at 3 to 10 mg/kg, sc after 9 days; format: organism-based; parameters: dose 3-10 mg/kg, route subcutaneous; details: in vivo, 216 h; in short: as §1

CC(=O)N[C@@H](CNC(=O)c1cc(NC(=O)c2cc(NC(=O)c3cc(NC(=O)c4nccn4C)cn3C)cn2C)cn1C)CC(=O)Nc1cn(C)c(C(=O)Nc2cc(C(=O)Nc3cc(C(=O)Nc4cc(C(=O)NCCCN(C)CCCNC(=O)c5cccc(C(=O)O)c5)n(C)c4)n(C)c3)n(C)c2)n1
Toxic: Activity (Mus musculus [1]) | Activity (Mus musculus [2]) | Activity (Mus musculus [3]) | Activity (Mus musculus [4]) | Activity (Mus musculus [5]) | Activity (Mus musculus [6]) | Activity (Mus musculus [7]) | Activity (Mus musculus [10]) | Activity (Mus musculus [13]) | Activity (Mus musculus [16]) | Activity (Mus musculus [20]) | Activity (Mus musculus [22]) | Activity (Mus musculus [23]) | Activity (Mus musculus [24]) | Activity (Mus musculus [25]) | Activity (Mus musculus [26])
< 5%: remaining at 1 h [8] | remaining at 1 h [9] | remaining at 1 h [14] | remaining at 1 h [18]
Non-toxic: Activity (Mus musculus [11]) | Activity (Mus musculus [12]) | Activity (Mus musculus [15]) | Activity (Mus musculus [17]) | Activity (Mus musculus [19]) | Activity (Mus musculus [21])
